In series [1] the target is T1, DNA excision repair protein ERCC-1/DNA repair endonuclease XPF (Homo sapiens, UniProt P07992+Q92889).
T1 sequence (P07992 whole entry): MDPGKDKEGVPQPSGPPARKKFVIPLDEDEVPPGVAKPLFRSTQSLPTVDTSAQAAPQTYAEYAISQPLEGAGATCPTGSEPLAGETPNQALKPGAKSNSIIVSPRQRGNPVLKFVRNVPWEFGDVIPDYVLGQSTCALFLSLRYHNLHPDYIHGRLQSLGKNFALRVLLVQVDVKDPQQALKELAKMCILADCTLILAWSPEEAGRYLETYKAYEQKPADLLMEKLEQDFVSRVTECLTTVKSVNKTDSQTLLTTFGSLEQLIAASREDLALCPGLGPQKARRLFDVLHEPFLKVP
T1 sequence (Q92889 whole entry): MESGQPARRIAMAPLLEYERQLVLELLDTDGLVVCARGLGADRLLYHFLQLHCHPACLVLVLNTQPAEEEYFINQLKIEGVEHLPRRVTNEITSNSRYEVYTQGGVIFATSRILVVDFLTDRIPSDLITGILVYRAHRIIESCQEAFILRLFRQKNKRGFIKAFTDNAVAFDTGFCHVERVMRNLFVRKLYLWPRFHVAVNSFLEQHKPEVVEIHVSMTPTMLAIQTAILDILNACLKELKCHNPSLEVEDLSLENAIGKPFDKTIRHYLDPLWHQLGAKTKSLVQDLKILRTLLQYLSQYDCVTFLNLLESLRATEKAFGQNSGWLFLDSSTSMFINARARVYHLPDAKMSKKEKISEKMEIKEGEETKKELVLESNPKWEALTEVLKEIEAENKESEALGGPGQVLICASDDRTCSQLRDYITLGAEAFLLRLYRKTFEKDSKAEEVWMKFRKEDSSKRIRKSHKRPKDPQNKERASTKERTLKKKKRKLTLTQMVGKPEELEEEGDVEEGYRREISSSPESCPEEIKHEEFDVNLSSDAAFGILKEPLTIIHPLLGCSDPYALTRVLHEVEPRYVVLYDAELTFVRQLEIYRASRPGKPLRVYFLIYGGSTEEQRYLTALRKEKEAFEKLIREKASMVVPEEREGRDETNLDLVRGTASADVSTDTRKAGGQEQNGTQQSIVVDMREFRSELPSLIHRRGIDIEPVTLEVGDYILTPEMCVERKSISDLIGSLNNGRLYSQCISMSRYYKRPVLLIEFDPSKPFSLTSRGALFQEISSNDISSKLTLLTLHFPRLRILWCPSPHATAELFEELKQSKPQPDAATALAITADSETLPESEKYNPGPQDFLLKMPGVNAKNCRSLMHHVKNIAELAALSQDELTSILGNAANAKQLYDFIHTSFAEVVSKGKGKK
Put plainly: Inhibition of ERCC1-XPF (unknown origin) by high-throughput fluorescence based in-vitro endonuclease assay. The class given is protein-complex assay.

The target in the next series is T2, Deoxyribonuclease-1 (Homo sapiens, UniProt P24855).
T2 sequence (P24855 whole entry): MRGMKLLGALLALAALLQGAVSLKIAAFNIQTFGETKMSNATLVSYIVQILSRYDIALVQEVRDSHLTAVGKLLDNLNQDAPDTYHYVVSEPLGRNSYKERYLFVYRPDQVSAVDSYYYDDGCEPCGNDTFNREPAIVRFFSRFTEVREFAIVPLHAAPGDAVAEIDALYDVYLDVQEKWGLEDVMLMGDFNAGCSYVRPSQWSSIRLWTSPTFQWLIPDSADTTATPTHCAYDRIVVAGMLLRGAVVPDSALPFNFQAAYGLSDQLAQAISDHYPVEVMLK
In words: Inhibition of DNAse1 (unknown origin).

The next series has as its target Flap endonuclease 1 (Homo sapiens, UniProt P39748). In words: Inhibition of FEN1 (unknown origin).
Series [2] is described as follows: Half life in mouse liver microsomes. The class given is ADME.
Series [3] in a line: Lipophilicity, log D of the compound. The class given is physicochemical. The following applies: octanol/water.
Series [4] can be described thus: Half life in human liver microsomes. The class given is ADME.
For series [5], the target named is T1, DNA excision repair protein ERCC-1/DNA repair endonuclease XPF. In words: Binding affinity to ERCC1-XPF (unknown origin) by SPR assay. The class given is protein-complex assay.
The nature of series [6]: Apparent permeability by PAMPA method. The class given is physicochemical.
Another series concerns HepG2. Put plainly: Cytotoxicity against human HepG2 cells. The class given is cell-based. The method in brief: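 Hep-G2 cells exposed to compound at concentrations up to 10 μM; toxicity assessed.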

SMILES strings stand for the structures.

Flap endonuclease 1, sequence (P39748 whole entry): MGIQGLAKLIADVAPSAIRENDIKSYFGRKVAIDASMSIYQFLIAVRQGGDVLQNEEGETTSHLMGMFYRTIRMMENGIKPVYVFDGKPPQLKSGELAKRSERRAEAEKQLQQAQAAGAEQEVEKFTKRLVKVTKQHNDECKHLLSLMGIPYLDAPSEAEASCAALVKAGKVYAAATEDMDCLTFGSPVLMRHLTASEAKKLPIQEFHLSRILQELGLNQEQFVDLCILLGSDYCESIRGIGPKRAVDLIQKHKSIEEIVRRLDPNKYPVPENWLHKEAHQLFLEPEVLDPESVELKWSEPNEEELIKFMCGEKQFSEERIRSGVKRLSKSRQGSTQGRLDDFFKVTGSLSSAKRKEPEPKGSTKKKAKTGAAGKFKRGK

In the case of `O=c1[nH]cc(-c2cccc(-n3cccn3)c2)cc1O`, the 50% inhibitory concentration (IC50) is 5.2 µM in [1], above 100 µM against Deoxyribonuclease-1 and above 100 µM against Flap endonuclease 1.

As for `O=C(CNc1ccccc1)NCCc1ccc(O)c(O)c1`, the IC50 is 15.2 µM in [1], above 100 µM against Deoxyribonuclease-1 and above 100 µM against Flap endonuclease 1.

On to `COc1ccc(CC(=O)NCc2ccc(O)c(O)c2)cc1`, for which it took 2.6 µM to reach half-maximal inhibition in series [1] (IC50).

With `O=C(Cc1ccc(O)c(O)c1)NCc1ccc(Cl)cc1Cl`, the IC50 is 0.74 µM in series [1], above 100 µM against Deoxyribonuclease-1 and above 100 µM against Flap endonuclease 1.

In series [1], `N#Cc1cccc(CC(=O)NCc2ccc(O)c(O)c2)c1` gave an IC50 of 4 µM. This lies in the single-digit micromolar range.

Turning to `O=C(NCc1ccc(O)c(O)c1)C1CCCC1`, the IC50 is 24.6 µM in series [1], above 100 µM against Deoxyribonuclease-1 and above 100 µM against Flap endonuclease 1.

As for `Cn1ncc2ccc(-c3c[nH]c(=O)c(O)c3)cc21`, the IC50 is 14.6 µM in series [1], above 100 µM against Deoxyribonuclease-1 and above 100 µM against Flap endonuclease 1.

Take `O=C1N(Cc2ccc(Cl)cc2)CCN1Cc1ccc(O)c(O)c1`: the IC50 in series [1] was 4.1 µM; at Deoxyribonuclease-1 it was above 100 µM; on Flap endonuclease 1, above 100 µM.

With `O=C(Cc1cccnc1)NCc1ccc(O)c(O)c1`, in series [1], the IC50 stood at 25.6 µM.

With `Oc1ccc(-c2nc(Cc3ccc(Cl)cc3)no2)cc1O`, the IC50 in series [1] was 7.8 µM; at Deoxyribonuclease-1, above 100 µM; against Flap endonuclease 1, above 100 µM.

Turning to `Cc1cccc(NCC(=O)N/N=C/c2cc(Br)c(O)c(O)c2Br)c1`, the IC50 is 33 µM in series [1], above 100 µM at Deoxyribonuclease-1 and above 100 µM against Flap endonuclease 1.

In [1], `O=C(Cc1ccc(Cl)cc1Cl)NCc1c[nH]c(=O)c(O)c1` gave a half-maximal inhibitory concentration (IC50) of 100 µM.

As for `O=C(Cc1ccc(Cl)cc1Cl)NCc1cc(O)c(O)cc1F`, the results for the concentration for half-maximal inhibition (IC50) (in series [1]; against Deoxyribonuclease-1; at Flap endonuclease 1) were 1.1 µM, above 100 µM and above 100 µM, respectively.

As for `O=C(COc1ccccc1)NCc1ccc(O)c(O)c1`, the results for the IC50 (in [1]; against Deoxyribonuclease-1; at Flap endonuclease 1) were 12.1 µM, above 100 µM and above 100 µM, respectively.

For `CC(=O)Nc1ccc(-c2c[nH]c(=O)c(O)c2)cc1`, the IC50 in series [1] is 13.5 µM; against Deoxyribonuclease-1, above 100 µM; on Flap endonuclease 1 it was above 100 µM.

Compound `O=c1[nH]ccc(-c2ccc(F)cc2)c1O` registered an IC50 in [1] above 100 µM.

Take `O=c1[nH]cc(Br)cc1O`: the IC50 in series [1] came out at 24 µM.

As for `O=C(Cc1ccc(N2CCOCC2)cc1)NCc1ccc(O)c(O)c1`, the concentration for half-maximal inhibition (IC50) is 7.9 µM in series [1], above 100 µM against Deoxyribonuclease-1 and above 100 µM on Flap endonuclease 1.

As for `O=C(CCc1ccccc1)NCc1ccc(O)c(O)c1`, the half-maximal inhibitory concentration (IC50) in series [1] is 7.3 µM; against Deoxyribonuclease-1 it was above 100 µM; against Flap endonuclease 1, above 100 µM.

Consider `O=C(Cc1ccc(Cl)cc1)NCc1ccc(O)c(O)c1`, for which the figures for the concentration for half-maximal inhibition (IC50) (in series [1]; against Deoxyribonuclease-1; against Flap endonuclease 1) were 1 µM, above 100 µM and above 100 µM, respectively.

With `O=S(=O)(Cc1ccc(Cl)cc1Cl)NCc1ccc(O)c(O)c1`, the figures for the half-inhibitory concentration (IC50) (in series [1]; against Deoxyribonuclease-1; against Flap endonuclease 1) were 2.9 µM, above 100 µM and above 100 µM, respectively.

Regarding `CC(C(=O)NCc1ccc(O)c(O)c1)c1ccccc1` (stereo unspecified), the IC50 in series [1] is 1.8 µM; at Flap endonuclease 1, above 100 µM.

As for `CN(Cc1ccc(O)c(O)c1)C(=O)Cc1ccc(Cl)cc1Cl`, the 50% inhibitory concentration (IC50) in series [1] is 0.8 µM; against Deoxyribonuclease-1 it was above 100 µM; at Flap endonuclease 1, above 100 µM.

With `O=C(CC1CCCCC1)NCc1ccc(O)c(O)c1`, the figures for the IC50 (in series [1]; at Deoxyribonuclease-1; against Flap endonuclease 1) were 1.4 µM, above 100 µM and above 100 µM, respectively.

For the compound `O=C(CNc1ccccc1)Nc1ccc(O)c(O)c1`, the concentration for half-maximal inhibition (IC50) in series [1] was 1.6 µM; at Deoxyribonuclease-1, above 100 µM; at Flap endonuclease 1 it was above 100 µM.

Take `O=C(NCc1ccc(O)c(O)c1)Nc1ccc(Cl)cc1`: the values for the IC50 (in [1]; on Deoxyribonuclease-1; against Flap endonuclease 1) were 4.8 µM, above 100 µM and above 100 µM, respectively.

On to `O=C(Cc1ccccc1Cl)NCc1ccc(O)c(O)c1`, for which the figures for the IC50 (in series [1]; against Deoxyribonuclease-1; against Flap endonuclease 1) were 0.8 µM, above 100 µM and above 100 µM, respectively.

Turning to `O=C(CNc1ccccc1)N/N=C/c1ccc(O)c(O)c1`, the IC50 in series [1] was 2 µM; against Deoxyribonuclease-1 it was above 100 µM; against Flap endonuclease 1, above 100 µM.

With `O=c1[nH]cc(-c2ccc(F)cc2)cc1O`, the half-life in series [2] and in series [4] was above 6.67 h each time. The results for the IC50 (in series [1]; against Deoxyribonuclease-1; against Flap endonuclease 1) were 8.7 µM, above 100 µM and above 100 µM, respectively. Besides, the pH-dependent lipophilicity (logD) in series [3] came out at 2. This compound also returned a dissociation constant Kd in series [5] of 3.5 µM. Besides, in [6], the apparent permeability (Papp) stood at 4.4 ×10⁻⁶ cm/s. This compound also showed an Activity with HepG2 above 10 µM.

Consider `O=C(NCc1ccc(O)c(O)c1)c1ccccc1`, for which the values for the IC50 (in series [1]; at Deoxyribonuclease-1; at Flap endonuclease 1) were 24.5 µM, above 100 µM and above 100 µM, respectively.

`Oc1ccc(Cc2nc(-c3ccc(Cl)cc3)no2)cc1O`: the results for the IC50 (in series [1]; at Deoxyribonuclease-1; at Flap endonuclease 1) were 12.2 µM, above 100 µM and above 100 µM, respectively.

Take `O=C(NCc1ccc(O)c(O)c1)C1CCN(Cc2ccc(F)cc2)CC1`: the IC50 was 5.8 µM in [1], above 100 µM against Deoxyribonuclease-1 and above 100 µM at Flap endonuclease 1.

As for `O=C(Cc1ccc(Cl)cc1Cl)NCc1ccc(O)c(O)c1Cl`, the results for the 50% inhibitory concentration (IC50) (in series [1]; on Deoxyribonuclease-1; on Flap endonuclease 1) were 1.6 µM, above 100 µM and above 100 µM, respectively.

For the compound `O=C(Cc1ccccc1)NCc1ccc(O)c(O)c1`, the IC50 in [1] was 13.3 µM; against Deoxyribonuclease-1 it was above 100 µM; at Flap endonuclease 1, above 100 µM.

`Cn1cc(-c2ccc(F)cc2)cc(O)c1=O` returned a half-maximal inhibitory concentration (IC50) in series [1] above 100 µM.

`CC(=O)N1CCN(CC(=O)NCc2ccc(O)c(O)c2)CC1`: the half-inhibitory concentration (IC50) (in series [1]; at Deoxyribonuclease-1) was above 100 µM throughout.

Consider `O=C(Cc1ccc(Cl)cc1Cl)N1CCc2cc(O)c(O)cc2C1`, for which the IC50 in series [1] was 1 µM; on Deoxyribonuclease-1, above 100 µM; at Flap endonuclease 1 it was above 100 µM.

Turning to `CC(C)C(=O)NCc1ccc(O)c(O)c1`, inhibition in series [1] was half-maximal at 24 µM (IC50).

On to `O=C(NCc1ccc(O)c(O)c1)C1(c2ccccc2)CCCCC1`, for which the IC50 in [1] is 1.6 µM; against Flap endonuclease 1, above 100 µM.

`O=c1[nH]c(-c2ccc(F)cc2)ccc1O`: the IC50 in series [1] stood at 55.2 µM.

`O=C(CNc1ccccc1)NCc1ccc(O)c(O)c1`: the 50% inhibitory concentration (IC50) is 0.9 µM in series [1], above 100 µM at Deoxyribonuclease-1 and above 100 µM against Flap endonuclease 1.

For `O=c1[nH]cc(-c2ccc(F)c(Cl)c2)cc1O`, the IC50 in [1] was 13.1 µM; at Deoxyribonuclease-1 it was above 100 µM; against Flap endonuclease 1 it was above 100 µM.

The record behind these values is ChEMBL document CHEMBL3616382, “Catechols and 3-hydroxypyridones as inhibitors of the DNA repair complex ERCC1-XPF” (Bioorg Med Chem Lett, 2015).
